CHOP inhibitor = CHOP inhibition in unfolded protein response | 220,000 tested, 3.8% active | AID 2732 | CHO-K1 CHOP-promoter luciferase, tunicamycin-induced, 15-18 h | inhibition, % at 10 µM;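 active = compounds that reduced the stress-induced luciferase reporter signal by more than about 70% of percent inhibition, limit read from the data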;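 also: 0% = tunicamycin plus vehicle and 100% = wells without tunicamycin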
CHOP UPR activ = activators of apoptotic arm of unfolded protein response (CHOP); CHO-CHOP luciferase reporter, UPR activation, luminescence; percent of tunicamycin response over DMSO baseline; activation, % at 10 µM; 330,000 tested, 0.34% active; AID 449763;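 active = at 10 µM dose, activation of 40% or more, normalized to positive control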;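 also: 100% = tunicamycin at 10 µg/mL and 0% = DMSO alone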
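Dosing – one dose, 10 µM in 0.5% DMSO · System – CHO-CHOP cells, stable luciferase reporter of PERK-eIF2a-CHOP signalling · Input – 500 cells/well · Control set – tunicamycin 10 µg/mL final as positive, DMSO-only wells as negative · Timing – 6 h compound treatment, 37 °C · Measure – % activation vs tunicamycin · Technique – luminescence read with Steady-Glo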
UPR XBP1 act = adaptive UPR (XBP1) activation; 330,000 tested, 0.33% active; AID 463104; activation, % at 20 µM; CHO-XBP1 luciferase reporter, IRE1-XBP1 UPR activation, luminescence; percent of tunicamycin response, DMSO as zero;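 active = versus positive control, 20 µM dose yields 30% or more activation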;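 also: 100% = tunicamycin at 10 µg/mL and 0% = DMSO only wells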
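incubation = overnight seeding at 37 °C, 6 h compound treatment at 37 °C | assay system = CHO-XBP1 cells stably carrying IRE1-XBP1-driven luciferase reporter | input = 1000 cells per well | detection = luciferase luminescence | dosing = single point, 20 µM final compound, 1% DMSO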
hiPSC survival = enhancers of human iPSC single-cell survival; hiPSC single-cell survival, ATPlite luminescence; 100% = ROCK inhibitor wells, 0% = DMSO; survival enhancement, % at 20 µM; 360,000 tested, 0.044% active; AID 602274; in the data active = survival enhancement above about 18%;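 also: cells exposed to compounds for 16 hours before the ATP read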
Cardio protect = myocardial damage modulation in H9c2 cells. H9c2 cardiomyocytes, H2O2 injury protection, ATPLite, 2 h. protection from H2O2 cell death, % at 20 µM. 360,000 tested, 0.63% active. AID 588492;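 active = compounds giving at least 50% protection of heart cells from peroxide-induced death in the single-dose screen, raw or plate-pattern-corrected value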;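 also: 0% = DMSO wells with peroxide and 100% = DMSO wells without peroxide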
An asterisk follows results filed as active. The entries come from a sample that favours hits as a whole.

`Cc1[nH]c2ccccc2c1-c1nc(N)sc1C` gave CHOP UPR activ 3.0, UPR XBP1 act -5.7, hiPSC survival -0.2 and Cardio protect 0.3.
Screening Cc1ccc(-c2cc(C(F)F)nc(NCc3cccnc3)n2)cc1 returned CHOP inhibitor 75.7*, CHOP UPR activ 3.0, UPR XBP1 act -0.8, hiPSC survival -2.0 and Cardio protect -5.9.
O=C(CS(=O)(=O)c1ccccc1)Nc1nc(-c2ccccc2)cs1 was read as CHOP inhibitor 39.7, CHOP UPR activ 1.5, UPR XBP1 act 2.6, hiPSC survival -1.6 and Cardio protect 7.7.
CCCCCOc1ccc(/C=C/c2c([N+](=O)[O-])c(=O)n(C)c(=O)n2C)cc1 was read as CHOP UPR activ 2.1, UPR XBP1 act -2.7, hiPSC survival 0.3 and Cardio protect -3.6.
Screening O=C(Nc1ccncc1)c1cc(S(=O)(=O)N2CCCCC2)ccc1Cl returned CHOP UPR activ 0.2, UPR XBP1 act -4.3, hiPSC survival 5.9 and Cardio protect -8.9.
`O=[N+]([O-])c1ccc(Nc2nc(N/N=C/c3cccc(F)c3)nc(N3CCCC3)n2)cc1` gave CHOP inhibitor 16.4, CHOP UPR activ 9.0, UPR XBP1 act 3.1, hiPSC survival 2.4 and Cardio protect 83.5*.
`CCOC(=O)N1CCN(S(=O)(=O)c2ccc(C(=O)NNc3nc4c(C)cc(C)cc4s3)cc2)CC1` gave CHOP inhibitor 18.3, CHOP UPR activ -2.3, UPR XBP1 act -4.1, hiPSC survival -0.5 and Cardio protect 47.5.
`CCOc1ccc(-c2n[nH]c(C)c2-c2ccccc2OC)c(O)c1` gave CHOP inhibitor 87.1*, CHOP UPR activ -0.4, UPR XBP1 act -3.1, hiPSC survival -3.3 and Cardio protect -15.8.
`Cc1cc(C(=O)CSc2nc3ccccc3c(=O)n2C)c(C)n1Cc1ccc2c(c1)OCO2` gave CHOP inhibitor 78.7*, CHOP UPR activ 3.6, UPR XBP1 act 0.8, hiPSC survival -2.0 and Cardio protect -16.3.
For CCOC(=O)c1ccc(NC(=S)Nc2cccc(C)n2)cc1 the results were CHOP inhibitor 73.7*, CHOP UPR activ 2.2, UPR XBP1 act 2.6, hiPSC survival 0.2 and Cardio protect -5.7.
`CCCN(CC(=O)Nc1cc(Cl)cc(Cl)c1)CC(=O)Nc1ccc(F)c(F)c1F` gave CHOP inhibitor 76.0*, CHOP UPR activ 2.5, UPR XBP1 act -2.5, hiPSC survival -0.9 and Cardio protect -14.0.
`O=C(Nc1cccc(C(=O)O)c1)/C(=C\c1ccccc1)NC(=O)c1ccco1` gave hiPSC survival 5.6 and Cardio protect -3.0.
`FC(F)(F)c1cc(-c2ccc(Cl)cc2)nc(NCc2cccnc2)n1` gave CHOP inhibitor 89.0*, CHOP UPR activ 1.0, UPR XBP1 act 0.2, hiPSC survival -0.6 and Cardio protect -9.8.
Screening CCCc1nc(SCC(=O)Nc2nnc(SCC)s2)c2c(=O)n(C)c(=O)n(C)c2n1 returned CHOP inhibitor 24.9, CHOP UPR activ 1.8, UPR XBP1 act -0.7, hiPSC survival 2.0 and Cardio protect -21.7.
CCOC(=O)C1=CCN(S(=O)(=O)c2ccc(Cl)cc2)C1c1ccc(C)cc1 (stereo not given) was read as hiPSC survival 0.1 and Cardio protect -2.1.
`Cc1ccc(S(=O)(=O)Nc2ccc(-c3csc(-c4ccccc4)n3)cc2)cc1` gave CHOP inhibitor 94.2*, CHOP UPR activ 0.5, UPR XBP1 act -1.7, hiPSC survival 1.4 and Cardio protect -30.3.
For Cc1ccc(OCCN2CCN(c3ncnc4sc(C)c(C)c34)CC2)cc1 the results were CHOP inhibitor 72.2*, CHOP UPR activ 3.2, UPR XBP1 act -2.6, hiPSC survival 0.8 and Cardio protect -13.8.
For COc1ccc(/C=N/NS(=O)(=O)c2ccccc2)cc1OC(=O)c1ccc(C)cc1 the results were CHOP inhibitor 73.8*, CHOP UPR activ -0.6, UPR XBP1 act -1.6, hiPSC survival -0.2 and Cardio protect -12.1.
For Cc1c(O)ccc2c3c(c(=O)oc12)CCCC3 the results were CHOP inhibitor 20.0, CHOP UPR activ -0.2, UPR XBP1 act -1.9, hiPSC survival 0.3 and Cardio protect 37.7.
For Cc1ccc2cc(C)c3nnc(SCc4ccc(C(=O)O)cc4)n3c2c1C the results were CHOP inhibitor -1.8, CHOP UPR activ 3.7, UPR XBP1 act -0.5, hiPSC survival -0.1 and Cardio protect 8.5.

Source: PubChem BioAssay (several laboratories)
